≈ marks a conversion by molar mass, not a printed value.
test system: Mycobacterium tuberculosis; assay: Antitubercular activity against moxifloxacin-resistant Mycobacterium tuberculosis assessed as reduction in bacterial growth incubated for 14 days; format: functional; settings: 336 h, time 14 day
Summary of the method: (§1)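 Strains were H37Rv, the fluoroquinolone-resistant GyrA G88C mutant, and the dprE1 P116S and C387S mutants. All were cultured in standard Middlebrook 7H9 with ADC supplement.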

Structure (SMILES) | MIC90
O=C(NCCc1ccc(F)cc1)c1c[nH]c2c([N+](=O)[O-])cc(C(F)(F)F)cc2c1=O | 1.9 µM (≈ 0.804 µg/mL)
O=C(NCCc1ccc(C(F)(F)F)cc1)c1c[nH]c2c([N+](=O)[O-])cc(C(F)(F)F)cc2c1=O | 0.9 µM (≈ 0.426 µg/mL)
COc1c(N2C[C@@H]3CCCN[C@@H]3C2)c(F)cc2c(=O)c(C(=O)O)cn(C3CC3)c12 [MOXIFLOXACIN] | 6.3 µM (≈ 2.53 µg/mL)
NNC(=O)c1ccncc1 [ISONIAZID] | 3.6 µM (≈ 0.494 µg/mL)
O=C(NCCc1ccc(Cl)cc1)c1c[nH]c2c([N+](=O)[O-])cc(C(F)(F)F)cc2c1=O | 1.9 µM (≈ 0.836 µg/mL)

test system: Mycobacterium tuberculosis; assay: Antitubercular activity against Mycobacterium tuberculosis harboring DprE1 p116S mutant assessed as reduction in bacterial growth incubated for 14 days; format: functional; settings: time 14 day; summary of the method: as §1

Structure (SMILES) | MIC90
O=C(NCCc1ccc(F)cc1)c1c[nH]c2c([N+](=O)[O-])cc(C(F)(F)F)cc2c1=O | 1 µM (≈ 0.423 µg/mL)
O=C(NCCc1ccc(C(F)(F)F)cc1)c1c[nH]c2c([N+](=O)[O-])cc(C(F)(F)F)cc2c1=O | 0.5 µM (≈ 0.237 µg/mL)
COc1c(N2C[C@@H]3CCCN[C@@H]3C2)c(F)cc2c(=O)c(C(=O)O)cn(C3CC3)c12 [MOXIFLOXACIN] | 0.1 µM (≈ 0.0401 µg/mL)
NNC(=O)c1ccncc1 [ISONIAZID] | 2 µM (≈ 0.274 µg/mL)
O=C(NCCc1ccc(Cl)cc1)c1c[nH]c2c([N+](=O)[O-])cc(C(F)(F)F)cc2c1=O | 17 µM (≈ 7.48 µg/mL)

test system: Mycobacterium tuberculosis; assay: Antitubercular activity against Mycobacterium tuberculosis harboring DprE1 C387S mutant assessed as reduction in bacterial growth incubated for 14 days; format: functional; settings: time 14 day; summary of the method: as §1

Structure (SMILES) | MIC90
O=C(NCCc1ccc(F)cc1)c1c[nH]c2c([N+](=O)[O-])cc(C(F)(F)F)cc2c1=O | >62 µM
O=C(NCCc1ccc(C(F)(F)F)cc1)c1c[nH]c2c([N+](=O)[O-])cc(C(F)(F)F)cc2c1=O | 54.2 µM (≈ 25.7 µg/mL)
COc1c(N2C[C@@H]3CCCN[C@@H]3C2)c(F)cc2c(=O)c(C(=O)O)cn(C3CC3)c12 [MOXIFLOXACIN] | 0.05 µM (≈ 0.0201 µg/mL)
NNC(=O)c1ccncc1 [ISONIAZID] | 3.3 µM (≈ 0.453 µg/mL)
O=C(NCCc1ccc(Cl)cc1)c1c[nH]c2c([N+](=O)[O-])cc(C(F)(F)F)cc2c1=O | 44.8 µM (≈ 19.7 µg/mL)

— ChEMBL document CHEMBL5620388, “Quinolone analogues of benzothiazinone: Synthesis, antitubercular structure-activity relationship and ADME profiling” (Eur J Med Chem, 2023)
